This is a sample that favours compounds with a hit; in the whole collection about 3% have one here.
Rad51 HR inh = blocks human Rad51 in homologous recombination | 200,000 compounds, 0.085% hits | hRad51 DNA strand exchange, fluorescence dequenching | Q06609 | AID 1385 | inhibition, % at 10 µM;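 active = inhibition above 40% at the single screening dose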;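 note: 0% = DMSO control wells and 100% = blanks with heterologous ssDNA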
Target sequence (Q06609 whole entry, looked up): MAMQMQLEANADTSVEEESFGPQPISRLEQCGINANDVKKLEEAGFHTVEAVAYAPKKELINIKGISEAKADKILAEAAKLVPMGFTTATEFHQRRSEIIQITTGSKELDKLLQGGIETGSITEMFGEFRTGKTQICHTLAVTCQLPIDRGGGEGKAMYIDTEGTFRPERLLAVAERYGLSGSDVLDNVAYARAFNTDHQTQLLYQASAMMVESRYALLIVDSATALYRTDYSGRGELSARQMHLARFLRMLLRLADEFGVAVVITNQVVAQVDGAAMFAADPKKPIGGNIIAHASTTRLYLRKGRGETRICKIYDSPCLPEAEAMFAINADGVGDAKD
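Material: Human Rad51 nucleoprotein filaments preassembled on unlabelled ssDNA | Also added: Labelled 47-mer dsDNA for strand exchange | Dosing: Single dose, 10 µM final compound | Schedule: 30-min compound preincubation and 15-min exchange, both room temperature | Technique: Fluorescence dequenching at 485/520 nm | Measure: Percent inhibition relative to plate controls and blanks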
KCC2 mod = modulates chloride dependent transport by human KCC2 | 190,000 compounds, 2.2% hits | KCC2 cells, thallium flux FluoZin-2 fluorescence | B-score of Tl+ flux slope (higher = more flux/activation; lower = inhibition) at 10 µM | Q9H2X9 | AID 1456;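 active = thallium flux slope and its plate-corrected score both differing from the plate sample mean at a set confidence after two filtering rounds, in either direction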;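 note: slope of fluorescence scaled to starting intensity during 10 to 20 s after thallium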
ROMK primary = human ROMK K+ channel modulation, primary screen; Tet-inducible ROMK, thallium flux fluorescence; actives lie on both sides; AID 1918; 130,000 compounds, 2% hits; B-score at 10 µM;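 active = signal ratio slope over the read window, or its plate-corrected B-score, at least 3 SD from the plate mean, either direction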;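 note: B-score of the F/F0 ratio slope over 7 to 12 s after thallium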
PKD1 inh = inhibitors of human PKD1 kinase; 200,000 compounds, 0.056% hits; PKD1 kinase fluorescence polarization assay; inhibition, % (no concentration beside the values); AID 797; in the data active = inhibition above about 50%
ROMK retest = retested hit modulating human ROMK potassium channel; shares compounds with ROMK primary; ROMK thallium flux, fluorescence ratio; active compounds read low; normalized thallium flux (F/F0 slope) at 10 µM; 3,000 compounds, 54% hits;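 active = Flux at 10 µM at least 3 SD below or above vehicle control mean in one or both replicates; inconclusive = no clear call, values can overlap the other calls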
* hit, by the source's call; u = inconclusive; x = not tested or not shown; ! = repeats disagree.

SMILES | Rad51 HR inh | KCC2 mod | ROMK primary | PKD1 inh | ROMK retest
Cc1ccc(NC(=O)c2nc(C)n(-c3ccc([N+](=O)[O-])cc3)n2)cc1 | 6 | x | x | -3 | u
CCO[C@@H]1OC(C(=O)N2CCN(Cc3ccccc3)CC2)=C[C@H](c2coc3ccccc3c2=O)[C@H]1CCCO | 3 | -0.35 | x | 7 | x
CCS(=O)(=O)N1CCN(c2ccc([N+](=O)[O-])c(NC(C)c3ccccc3)c2)CC1 (stereo not given) | 8 | -0.66 | x | -13 | x
O=C(CSc1ccc2ccccc2c1)Nc1ccncc1 | x | -0.61 | -2.8 | -10 | x
Cc1cc(/C=N/NC(N)=O)c(C)n1-c1ccc(F)cc1 | 10 | -0.71 | 2.9* | 1 | u
CC(=O)Nc1ccc(Cc2ccc3[nH]c(=O)cc(C)c3c2)cc1 | 17 | -1.2 | x | x | x
Cc1nc2cc(C(=O)OCC(=O)NC34CC5CC(CC(C5)C3)C4)ccc2n1-c1ccccc1 | 1 | 0.0027 | -3* | 0 | 0.065*
O=S(=O)(NCc1ccco1)c1ccccc1Br | -2 | 0.59 | x | x | x
NC(N)=N/N=C/c1ccc2cccc(OCc3ccccc3)c2n1 | 7 | -0.028 | -3.7* | x | 0.049*
CCOc1cc(/C=N/NC(=O)CN2CCCCC2)ccc1OCc1ccc(Cl)cc1 | -5 | -0.0034 | -1.3 | -18 | x
Cc1nc2c(sc3nc4c(cc32)COC(C)(C)C4)c(=O)n1CC(=O)NCc1ccco1 | 2 | -0.17 | 4.1* | 3 | 0.09
CCCCOC(=O)c1ccc(NC(=O)COC(=O)CSc2nc(C)cc(C)n2)cc1 | 5 | -0.33 | -3.1* | 5 | 0.079
COC(=O)COc1ccc(-c2ccc(F)cc2)cc1C=O | 14 | -0.59 | 4.7* | -4 | u
O=S(=O)(NCc1ccccc1)NCc1ccccc1F | -6 | 0.12 | x | -2 | x
O=C(Nc1ccc2c(c1)nc1n2CCN(C2CCCCC2)C1)NC1CCCCC1 | -4 | x | -3.1* | -10 | 0.042*
Cc1ccc2cc(C#N)c(NCCNC(=S)NCCCN(C)C)nc2c1C | 22 | -0.78 | -3.1* | 5 | 0.057*
C=CCn1c(SCC(=O)N2CCc3ccccc3C2)nc2sc(C)c(C)c2c1=O | -4 | -1.5 | x | -5 | x
O=C(Nc1ccccc1C(F)(F)F)N1CCN(c2ccccn2)CC1 | 3 | -1.1 | -0.5 | 7 | x
C/C(=N\NC(=S)NCc1ccccc1)c1ccc(Br)cc1 | 7 | 1.6 | 0.67 | 3 | x
CC(=O)c1cccc(NC(=S)NC(=O)C(C)C)c1 | -4 | 0.61 | x | -7 | x
Cc1cnc(NC(=O)c2c(O)c3cccc4c3n(c2=O)CCC4)s1 | 0 | -0.59 | x | -17 | x
CN1CCC2(CC1)C1CN(C)CC=C1C(C#N)=C(N)C2(C#N)C#N (stereo not given) | -111 | -0.17 | -3.4*! | 7 | 0.057*
CCOc1ccc(-c2nc(C#N)c(NCc3ccco3)o2)cc1 | -7 | x | 0.67* | -5 | 0.086
N=c1n(Cc2ccccc2)c2ccccc2n1CC(O)c1ccco1 (stereo not given) | -32 | x | -2.5* | 4 | 0.061*
CC1(C)Cc2nc3sc4c(SCC(=O)NCc5ccco5)ncnc4c3cc2CO1 | 1 | -1.3 | x | -5 | x
SMILES | Rad51 HR inh | KCC2 mod | ROMK primary | PKD1 inh | ROMK retest
CCCC(=O)OCCNc1cc(Sc2nccn2C)c2nonc2c1[N+](=O)[O-] | -2 | -2.1 | -4.7* | -9 | 0.051*
COc1ccccc1N1CCN(/N=C/C=C/c2ccccc2[N+](=O)[O-])CC1 | x | -0.72 | x | x | x
COC(=O)Nc1nc2ccc(-c3n[nH]c(=O)c4ccccc34)cc2[nH]1 | x | 0.17 | 2.8* | 2 | u
COCCNC(=O)/C(C#N)=C/c1ccc(OC(=O)c2cccs2)c(OC)c1 | -3 | -0.034 | -4.4* | 5 | 0.044*
COc1ccc(C2NCCc3c2[nH]c2ccccc32)cc1CN1CCc2cc(OC)c(OC)cc2C1C (stereo not given) | -16 | 0.58 | -3.8* | x | 0.055*
CCN1CCN(S(=O)(=O)CC2(C)C3CCC2(C)C(=O)C3Br)CC1 (stereo not given) | -2 | 0.0059 | 0.24 | 6 | x
CSc1ncccc1C(=O)OCC(=O)c1cccc(Br)c1 | -12 | 0.21 | -0.0085 | -4 | x
CC1Cc2nc(SCC(=O)N3CCN(c4ccccc4)CC3)n(C)c(=O)c2S1 (stereo not given) | 0 | x | x | -2 | x
O=[N+]([O-])c1ccc(-c2ccc(/C=N/Nc3nc(NCc4ccccc4)nc(N4CCOCC4)n3)o2)cc1 | -295 | x | -3.9* | 0 | 0.063*
COc1ccc(N2CCN(S(=O)(=O)c3cc(C)ccc3OC)CC2)cc1 | x | 0.59 | -0.2 | -6 | x
CNC(=S)NCCc1cc2c(OC)ccc(OC)c2[nH]c1=O | 2 | -1.9 | 0.037 | 0 | x
C=CCNC(=O)/C(C#N)=C\c1cc(Cl)c(OCC)c(OC)c1 | 3 | 0.16 | -2.9* | 3 | 0.044*
CCCCOc1ccc(CN2CCC(O)CC2)cc1 | -3 | x | x | -8 | x
O=c1oc2ccc3ccccc3c2cc1-c1nnc(-c2cccs2)o1 | -27 | -0.0079 | -3* | 8 | u
CCOC(=O)c1sc2nc3c(SCCC#N)cc(C(=O)c4cc(F)ccc4O)cn3c(=O)c2c1C | -71 | -0.00016 | -3.8* | -3 | 0.07
CN(CCC1CCCCO1)C(=O)CCc1nnc(C2CCCCC2)o1 (stereo not given) | 1 | 0.15 | 1.3 | -2 | x
COc1ccc(C2/C=C\CN(C(=O)CC(C)(C)C)CC(=O)N2Cc2ccc(F)cc2)cc1 (stereo not given) | 6 | -2.4 | x | x | x
CS(=O)(=O)c1nc(-c2ccco2)cc(C(F)(F)F)n1 | 3 | x | -3.6* | -3 | 0.057*
Clc1ccc2c(c1)C(N1CCNCC1)Cc1ccccc1S2 (stereo not given) | x | 0.049 | x | 9 | x
CN(CCOc1ccccc1)S(=O)(=O)c1ccc2oc3ccccc3c2c1 | x | x | x | 6 | x
Cc1cc(Sc2ncnc(N)c2[N+](=O)[O-])ncn1 | 2 | -1.3 | -0.97* | -6 | 0.078
COC(=O)c1cc(Cl)c(NC(=O)c2cc3ccccc3o2)cc1OC | -4 | 0.28 | x | 2 | x
Cc1cc(N2CCOCC2)ccc1/C=C1\NC(=O)N(CC(=O)Nc2ccc(F)cc2)C1=O | -16 | 0.92 | 0.2 | -8 | x
CN(C)NC(=S)NC1CCS(=O)(=O)C1 (stereo not given) | 0 | 0.64 | x | x | x
CCOc1cc(/C=N/NC(=O)CN2CCCCC2)ccc1OCc1cccc(Cl)c1 | -4 | 0.64 | -4.6* | -10 | u
CCCCNC(=O)/C(C#N)=C/c1ccc(F)cc1F | x | 0.68 | -7.8* | -5 | 0.046*
Cc1[nH][nH]c(=O)c1C(c1c(C)[nH][nH]c1=O)c1cn(Cc2ccc(Cl)c(Cl)c2)c2ccccc12 | -1 | -2.2 | x | 10 | 0.056*
CC1CC(C)(C)NC(=S)N1CCC(=O)NCCc1ccc(Cl)cc1 (stereo not given) | 16 | -0.22 | -1 | -5 | x
